Source: PubChem
Shown are actives, neighbours in structure and some others; about 5% of the full set was active somewhere.
CSC inhib: blocks cancer stem cells. cancer stem cell-like cells viability, luminescence. inhibition, % at 7.5 µM. hit rate 1.1% among 300,000; in the data active = inhibition above about 75%; tested in HMLE shEcad cells
Mdm2 MdmX PPI: inhibitors of human Mdm2/MdmX interaction; SaOS-2 split-luciferase Mdm2/MdmX complementation, luminescence; hit rate 3% among 330,000; inhibition, % at 8 µM;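 active = inhibition of at least 50% at 8 µM in the primary screen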
Target sequence (O15151 whole entry, looked up): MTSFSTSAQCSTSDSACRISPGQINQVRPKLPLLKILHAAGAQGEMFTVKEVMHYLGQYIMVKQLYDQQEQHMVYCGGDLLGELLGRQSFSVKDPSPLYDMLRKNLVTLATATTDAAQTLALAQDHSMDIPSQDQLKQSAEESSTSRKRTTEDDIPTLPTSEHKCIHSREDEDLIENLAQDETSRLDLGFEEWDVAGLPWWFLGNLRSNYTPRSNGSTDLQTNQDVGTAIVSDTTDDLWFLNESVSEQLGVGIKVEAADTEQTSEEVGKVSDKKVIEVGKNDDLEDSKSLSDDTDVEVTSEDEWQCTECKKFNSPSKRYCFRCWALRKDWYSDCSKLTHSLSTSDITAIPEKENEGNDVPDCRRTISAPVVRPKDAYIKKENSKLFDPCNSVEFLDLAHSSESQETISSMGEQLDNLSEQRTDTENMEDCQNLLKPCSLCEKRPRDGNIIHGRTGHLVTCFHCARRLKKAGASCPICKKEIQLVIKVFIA
Target sequence (Q00987 whole entry, looked up): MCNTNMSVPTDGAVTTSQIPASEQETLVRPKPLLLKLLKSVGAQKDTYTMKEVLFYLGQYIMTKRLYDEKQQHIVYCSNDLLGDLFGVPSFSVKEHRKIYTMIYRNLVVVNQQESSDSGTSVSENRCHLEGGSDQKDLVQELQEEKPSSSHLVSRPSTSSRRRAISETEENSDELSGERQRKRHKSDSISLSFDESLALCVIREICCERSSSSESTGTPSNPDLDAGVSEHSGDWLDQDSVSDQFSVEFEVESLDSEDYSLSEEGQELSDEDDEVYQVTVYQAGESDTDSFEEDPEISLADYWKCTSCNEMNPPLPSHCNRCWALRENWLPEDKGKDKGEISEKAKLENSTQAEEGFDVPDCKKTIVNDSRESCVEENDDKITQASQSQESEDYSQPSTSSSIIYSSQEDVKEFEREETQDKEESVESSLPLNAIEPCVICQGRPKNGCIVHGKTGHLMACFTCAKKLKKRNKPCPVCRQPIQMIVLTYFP
T cruzi repl: blocks replication of Trypanosoma cruzi; T. cruzi beta-gal in NIH3T3, luminescence, 90 h; inhibition, % (no concentration beside the values); hit rate 1.4% among 300,000; AID 1885;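 active = mean inhibition across valid replicates above about 55%, limit read from the data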;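 note: signal also drops with host cell toxicity which is not excluded here; 0% = plate median of DMSO wells and 100% = zero luminescence signal; higher percent means less beta-gal luminescence so fewer parasites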
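System – NIH/3T3 host cells with β-galactosidase reporter T. cruzi · Doses – single 50 nL compound addition per well in DMSO · Reagent – 5000 T. cruzi trypomastigotes/well · Medium – Low-serum DMEM with 2% FBS · Timing – ≥90 h infection period, 3 h prior cell attachment · Evaluation – parasite load inhibition, % · Technique – GalScreen luminescence, 60 min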
UPR XBP1 act: adaptive UPR (XBP1) activation | hit rate 0.33% among 330,000 | activation, % at 20 µM | CHO-XBP1 luciferase reporter, IRE1-XBP1 UPR activation, luminescence; percent of tunicamycin response, DMSO as zero | AID 463104;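 active = versus positive control, 20 µM dose yields 30% or more activation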;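 note: 100% = tunicamycin at 10 µg/mL and 0% = DMSO only wells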
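Test system: CHO-XBP1 luciferase reporter cells | Buffer or medium: Serum-containing F12 medium, 10% FBS | Schedule: 6 h compound exposure at 37 °C, 5% CO2 | Detection: Steady-Glo luciferase glow luminescence, 10 min after reagent addition | Read-out basis: Activation, % of tunicamycin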
UPR CHOP act: activators of apoptotic arm of unfolded protein response (CHOP). AID 449763. activation, % at 10 µM. hit rate 0.34% among 330,000. CHO-CHOP luciferase reporter, UPR activation, luminescence; percent of tunicamycin response over DMSO baseline;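 active = at 10 µM dose, activation of 40% or more, normalized to positive control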;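 note: 100% = tunicamycin at 10 µg/mL and 0% = DMSO alone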
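Material: CHO-CHOP cells, stable luciferase reporter of PERK-eIF2a-CHOP signalling; quantity: 500 reporter cells seeded per well; buffer or medium: F12 medium containing 10% fetal bovine serum; compound: one dose, 10 µM in 0.5% DMSO; incubation: 6 h compound treatment, 37 °C; measured by: Steady-Glo luciferase luminescence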
Beta apoptosis: blocks beta cell apoptosis; AID 435005; hit rate 0.8% among 300,000; INS-1E cytokine-induced death, ATP luminescence, 48 h; percent of positive-control rescue, neutral wells zero; protection from apoptosis, % (no concentration beside the values);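 active = Every replicate reaches about 75%, or at least half do and their mean reaches it too, limit read from the data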;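 note: 0% = cytokine-treated negative control wells and 100% = positive control rescue; higher means more ATP so stronger rescue from cytokine killing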
Mdm2 MdmX conf: confirmation of human Mdm2/MdmX interaction inhibitors | shares compounds with Mdm2 MdmX PPI | Mdm2-MdmX binding, luminescent assay | inhibition, % at 8 µM | hit rate 55% among 10,000; in the data active = inhibition above about 40%
Full FLuc ctr: full-length luciferase inhibition in Mdm2/MdmX counter-screen; shares compounds with Mdm2 MdmX PPI; SaOS-2 full-length luciferase counterscreen, luminescence; inhibition, % at 8 µM; hit rate 77% among 6,200;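 active = mean inhibition at 8 µM reaching about 37%, which flags the compound as non-specific, limit read from the data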;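 note: p53-null SaOS-2 cells with luciferase driven by a doxycycline-inducible promoter; compound on cells about two nights before reading with doxycycline added after day one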
* marks the source's active call; other numbers are inactive results; ? = inconclusive; / = not tested or not shown.

SMILES | CSC inhib | Mdm2 MdmX PPI | T cruzi repl | UPR XBP1 act | UPR CHOP act | Beta apoptosis | Mdm2 MdmX conf | others
S=C(Nc1ccccc1)c1nc2ccccc2s1 | 5.7 | -122.0 | 12.6 | 6.6 | 4.2 | 5.4 | /
O=C(CSc1n[nH]c(Cc2ccccc2)n1)Nc1ccccc1Br | 3.3 | 4.4 | 9.5 | -0.2 | -0.7 | -14.3 | /
CCC1OC23CCCCC2C(C#N)(C(=N)O3)C1(C#N)C#N (stereo not drawn) | 1.2 | -2.1 | -18.4 | -5.8 | 10.5 | 2.8 | /
Cc1cccc(NC(=O)[C@H](NC(=O)[C@@H]2Cc3ccccc3CN2)c2ccccc2)c1 | 7.2 | -23.9 | 26.6 | -4.3 | 0.5 | -6.7 | /
CC(C)N(c1ccccc1)c1ccc(NC(=O)CCl)cc1 | -6.6 | 96.8* | 79.7* | -1.8 | -0.3 | -7.7 | 99.0* | Full FLuc ctr=51.3*
Cc1ccc(C)c(CSc2nc3[nH]ncc3c(=O)[nH]2)c1 | 61.4 | 56.0* | -40.5 | -2.5 | -2.8 | -4.0 | 68.2* | Full FLuc ctr=48.1*
O=C(NC(=S)Nc1nc(-c2ccc([N+](=O)[O-])cc2)cs1)c1ccco1 | 4.9 | 55.0* | -0.5 | -3.1 | 3.6 | 19.6 | 27.6
O=C(Nc1cc(C(=O)Nc2ccccc2C(=O)O)cc(C(=O)Nc2ccccc2C(=O)O)c1)c1ccccc1 | -8.9 | 10.2 | -14.0 | -0.2 | -0.5 | 2.2 | /
Cc1ccc(C(=O)Nc2cc3ccccc3oc2=O)cc1 | ? | 88.5* | -64.3 | -7.4 | -8.3 | 30.5 | 85.2* | Full FLuc ctr=31.8
O=C(N/N=C/c1cccs1)c1ccc2ccccc2c1 | 2.5 | 25.2 | -12.9 | -5.6 | 1.7 | 3.4 | /
Oc1ccc(-c2csc(Nc3ncccn3)n2)c(O)c1 | -2.4 | -55.6 | 27.3 | -2.5 | 3.8 | / | /
CCCCCC(=O)Nc1cccc(C2=NOC3(C2)C[C@@H](C(N)=O)N(C(=O)CC(c2ccccc2)c2ccccc2)C3)c1 (stereo partly drawn) | 17.9 | 53.0* | 76.2* | -1.8 | 3.2 | -1.7 | 48.3* | Full FLuc ctr=65.1*
COc1cc2c(cc1OC)C1Cc3ccc(OC)c(OC)c3CN1CC2 (stereo not drawn) | -2.9 | 18.7 | 51.4 | 2.2 | -0.4 | -14.9 | /
CC(C)c1c(C(=O)N/N=C/c2ccccc2OCc2c(F)cccc2Cl)nnn1-c1nonc1N | 65.0 | 56.6* | 6.0 | 9.1 | 1.9 | 17.7 | 52.3* | Full FLuc ctr=55.2*
COc1ccc(-n2nnnc2SCC(=O)Nc2cc(OC)c([N+](=O)[O-])cc2C)cc1 | 0.7 | 51.9* | 1.9 | 2.6 | 1.3 | 25.3 | 6.8
Cc1cc2cc(CN(Cc3ccco3)S(=O)(=O)c3c(C)ccc4nsnc34)c(=O)[nH]c2cc1C | 18.8 | 60.5* | 53.2 | -2.7 | 3.3 | -2.7 | 54.1* | Full FLuc ctr=54.0*
Cc1ccc(NC(=O)c2cc([N+](=O)[O-])ccc2N2CCOCC2)cc1S(=O)(=O)N1CCOCC1 | -8.8 | 18.7 | 16.5 | -5.5 | 0.8 | 1.9 | /
COCCn1c(SCC(=O)Nc2cccc(NC(C)=O)c2)nc2c([nH]c3ccccc32)c1=O | 17.1 | 18.6 | -9.5 | -4.5 | 2.7 | -1.3 | /
CC(=O)c1ccccc1NC(=O)COC(=O)/C(=C/c1ccccc1)n1nnnc1C | 2.8 | 26.4 | -9.8 | -2.2 | -2.0 | -3.6 | /
COCCN(C(=O)CCl)C(C(=O)NC1CCCCC1)c1ccccc1C (stereo not drawn) | / | 97.2* | -10.0 | -1.7 | 7.6 | / | 72.2* | Full FLuc ctr=37.9*
CCOc1cccc(/C=N/NC(=O)c2ccc3c(c2)OCCO3)c1O | 27.7 | 56.0* | -20.8 | 3.2 | 4.6 | 91.6* | 43.0* | Full FLuc ctr=45.3*
CC(C)Sc1nc2sc(-c3ccccc3)cc2c(=O)n1N | 0.5 | 11.1 | / | -2.6 | 1.2 | -8.4 | /
Cc1cc(C(=O)Nc2nc(-c3ccccn3)cs2)ccc1[N+](=O)[O-] | -3.8 | 63.3* | 80.3* | -0.5 | 0.3 | 2.8 | 64.2* | Full FLuc ctr=40.3*
COc1ccc(CNC(=O)c2cc3c(s2)CN(Cc2ccccc2)C3)cc1 | 11.2 | 7.9 | 17.2 | -4.2 | 1.4 | -2.0 | /
COCCCNC(=O)C[C@H]1C[C@H](C(=O)N(C(C)C)C(C)C)[C@@]2(C)c3[nH]c4cc(CCC(=O)N(C)C)ccc4c3CCN2C1=O | / | 19.4 | / | 1.3 | 1.5 | / | /
SMILES | CSC inhib | Mdm2 MdmX PPI | T cruzi repl | UPR XBP1 act | UPR CHOP act | Beta apoptosis | Mdm2 MdmX conf | others
CC[C@H](C)Cc1cn([C@@H](CCCN=C(NC(=O)OC(C)(C)C)NC(=O)OC(C)(C)C)C(=O)NCCCCCCCCCCC(=O)N2CCN(C(=O)OC(C)(C)C)CC2)nn1 | 43.1 | 65.6* | 59.0* | 20.8 | 13.1 | 39.2 | 32.5
COc1ccc2sc(-c3ccccc3OC)c(-c3ccc(OCCN(C)C)cc3)c2c1 | / | 11.1 | / | 4.1 | 2.1 | / | /
COc1cc(O)c(/C=N/NC(=O)c2ccncc2)c(OC)c1[N+](=O)[O-] | 7.2 | 17.2 | -3.9 | -2.0 | 4.2 | -5.3 | /
S=c1nc(-c2sccc2OCc2ccc(Cl)cc2Cl)[nH][nH]1 | -3.5 | -10.2 | 2.6 | -2.7 | 1.3 | -5.2 | /
COc1ccc(C2=NN(C(=O)c3cccs3)C(c3ccccc3OC)C2)cc1OC (stereo not drawn) | 7.5 | 17.0 | 28.4 | -0.6 | 0.8 | 9.8 | /
CCCCCc1ccc(-c2ccc(/C=C/C(=O)O)cc2)nc1 | 8.9 | 2.1 | 0.4 | 1.5 | 1.7 | -2.6 | /
NC(=O)C1CCN(C(=O)CN2C(=O)c3ccccc3S2(=O)=O)CC1 | -4.7 | 10.3 | -1.4 | 1.7 | 2.2 | -6.6 | /
O=C(CC(Nc1ccccc1)C(=O)O)c1ccccc1 (stereo not drawn) | -12.1 | -83.4 | 45.4 | -0.9 | 5.2 | -0.4 | /
CCCCOc1ccc(N2C(=O)CC(NCCc3ccc(S(N)(=O)=O)cc3)C2=O)cc1 (stereo not drawn) | -6.0 | -9.6 | -1.8 | -1.5 | -0.2 | -2.9 | /
Cc1cc(OC(C)C(=O)NCc2cccnc2)c2c(C)cc(=O)oc2c1 (stereo not drawn) | -4.4 | 10.4 | 0.4 | -3.6 | -0.7 | -6.7 | /
Cc1cccc(C(=O)NNC(=O)c2cc3cc4ccccc4nc3s2)c1 | -12.7 | 50.5* | / | -3.5 | -0.6 | 6.8 | 7.2
Clc1ccc(Cn2cc(/C=N/n3cnnc3)c3ccccc32)c(Cl)c1 | 25.2 | 56.5* | 20.2 | 1.3 | -0.3 | -5.1 | 0.1
COC(=O)c1cc(OC)c(OC)cc1NC(=O)Nc1cccc(C(C)=O)c1 | -3.4 | -36.3 | -12.8 | 0.3 | 0.0 | -1.4 | /
